Measured values published in ChEMBL document CHEMBL5046223, “AZD5438-PROTAC: A selective CDK2 degrader that protects against cisplatin- and noise-induced hearing loss” (Eur J Med Chem, 2021).
Active and inactive are the calls of the source. The calls are words filed in the database; no cut-off is given here.

Legend:
[1] = tested on: Protein cereblon/Cyclin-dependent kinase 2 (Mus musculus); test: Protac activity at CDK2/CRBN E3 ligase in mouse HEI-OC1 cells assessed as induction of CDK2 protein degradation at 100 nM measured after 24 hrs by Western blot analysis
[2] = organism: Danio rerio; test: Protection of cisplatin-induced ototoxicity in 5 days post fertilization zebrafish assessed as protection neuromast hair cells at 0.001 to 1 nM measured after 24 hrs by fluorescence microscopy; type: functional, organism-based; conditions: dose upper 1.0 µM, time 5.0 day, in the assay text read “0.001 to 1 µM” for “0.001 to 1 nM”
Procedure, shortened: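 Zebrafish larvae at 4 dpf pre-exposed 24 h to 0.1 nM–1 μM in E3, then co-incubated 6 h with compound plus cisplatin 400 μM. After 1 h recovery, fish were fixed in 4% PFA and immunostained for otoferlin. Hair cells in otic, middle and opercular neuromasts were counted manually under a 40x fluorescence objective, 6–8 fish per experiment; mean ± SEM.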

[3] = target: von Hippel-Lindau disease tumor suppressor/CDK2 (Danio rerio) (UniProt Q7ZWB1+Q68EH9); test: PROTAC activity at CDK2/VHL E3 ligase in 5 days post fertilization zebrafish assessed as decrease in CDK2 abundance measured after 24 hrs by immunoblot analysis; conditions: dose 1.0 µM
Procedure, shortened: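 TuAB zebrafish larvae at 4 dpf, kept in E3 medium (pH 7.2) at 28.5°C, exposed 24 h to 0.1 nM–1 μM in E3 (controls 0.1% DMSO). Fish were collected before any ototoxin. Lysates were run at 20–30 μg protein per lane, probed with anti-CDK2 (1:500) against β-actin, and CDK2 bands quantified from three independent experiments.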

[4] = target: von Hippel-Lindau E3 ligase/Cyclin-dependent kinase 2 (Mus musculus); test: Protac activity at CDK2/VHL E3 ligase in mouse HEI-OC1 cells assessed as induction of CDK2 protein degradation measured after 24 hrs by Western blot analysis
[5] = organism: Danio rerio; test: Protection of kainic acid-induced ototoxicity in 5 days post fertilization zebrafish assessed as protection neuromast hair cells at 5 to 100 nM measured after 24 hrs by fluorescence microscopy; conditions: dose 5-100 nM, time 5.0 day

| Activity [1] | Activity [3] | DC50 [4] | SMILES | Activity [2] | Activity [5] |
| --- | --- | --- | --- | --- | --- |
| inactive |  |  | Cc1ncc(-c2ccnc(Nc3ccc(S(=O)(=O)CCCc4cn(CCOCCOCCOCCNc5cccc6c5C(=O)N(C5CCC(=O)NC5=O)C6=O)nn4)cc3)n2)n1C(C)C (stereo unspecified) |  |  |
| inactive |  |  | O=C1CCC(N2C(=O)c3cccc(NCCOCCOCCOCCn4cc(CO[C@H]5CC[C@H](NC(=O)c6n[nH]cc6NC(=O)c6c(F)cccc6F)CC5)nn4)c3C2=O)C(=O)N1 (stereo partly specified) |  |  |
|  | Active | 100 nM | Cc1ncsc1-c1ccc(CNC(=O)[C@@H]2C[C@@H](O)CN2C(=O)[C@@H](NC(=O)COCCn2cc(CCCS(=O)(=O)c3ccc(Nc4nccc(-c5cnc(C)n5C(C)C)n4)cc3)nn2)C(C)(C)C)cc1 | Active | Active |
